Reference: ChEMBL document CHEMBL1275527, “A nonsense mutation in the ERG6 gene leads to reduced susceptibility to polyenes in a clinical isolate of Candida glabrata” (2008)
Values after ≈ are worked out from the molar mass of the structure shown. Active and inactive are the calls of the source. The calls are words filed in the database; no cut-off is given here.

Tests used:
Nakaseomyces glabratus [1] = test: Antifungal activity against Candida glabrata isolate 21230 at 2 mM; type: functional, organism-based
How it was run: (§1)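 Compound incorporated at 2 mM into YEPD agar. Cell suspensions at 10^7 down to 10^3 cells per ml were spotted at 10 µl each, dried and incubated 48 h at 37°C. Growth was compared with spots on YEPD agar without inhibitor.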

Nakaseomyces glabratus [2] = test: Antifungal activity against Candida glabrata isolate 21229 with missense mutation in ERG6 gene at 2 mM; type: functional, organism-based; how it was run: as §1
Nakaseomyces glabratus [3] = test: Antifungal activity against Candida glabrata isolate 21230 with silent mutations in ERG4, ERG5 genes and nonsense mutation in ERG6 gene by disk diffusion method; type: functional
Nakaseomyces glabratus [4] = test: Antifungal activity against wild-type Candida glabrata isolate 21231 by disk diffusion method; type: functional
Nakaseomyces glabratus [5] = test: Antifungal activity against Candida glabrata isolate 21230 with silent mutation in ERG4, ERG5 genes and nonsense mutation in ERG6 gene by Etest method; type: functional
Nakaseomyces glabratus [6] = test: Antifungal activity against wild-type Candida glabrata isolate 21231 by Etest method; type: functional
Nakaseomyces glabratus [7] = test: Antifungal activity against Candida glabrata isolate 21230C by disk diffusion method; type: functional
How it was run: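 The strain is the ura3 derivative of clinical isolate 21230 complemented with a centromeric plasmid carrying wild-type ERG6, tested as for the parent isolate. Isolates were maintained on YEPD agar.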

Compound | Activity (Nakaseomyces glabratus [1]) | Activity (Nakaseomyces glabratus [2]) | inhibition zone (IZ) (Nakaseomyces glabratus [3]) [mm] | inhibition zone (IZ) (Nakaseomyces glabratus [4]) [mm] | MIC (Nakaseomyces glabratus [5]) [µg/mL] | MIC (Nakaseomyces glabratus [6]) [µg/mL] | inhibition zone (IZ) (Nakaseomyces glabratus [7]) [mm]
Cn1c(=O)c2c(ncn2C)n(C)c1=O | Active | Active |  |  |  |  | 
C[C@@H](c1ncncc1F)[C@](O)(Cn1cncn1)c1ccc(F)cc1F [VORICONAZOLE] |  |  | 39 | 30 |  |  | 
OC(Cn1cncn1)(Cn1cncn1)c1ccc(F)cc1F [FLUCONAZOLE] |  |  | 29 | 21 | 1 (≈ 3.27 µM) | 6 (≈ 19.6 µM) | 
Clc1ccc(COC(Cn2ccnc2)c2ccc(Cl)cc2Cl)cc1 (stereo not drawn) [ECONAZOLE] |  |  | 35 | 25 |  |  | 
CC(=O)N1CCN(c2ccc(OCC3COC(Cn4ccnc4)(c4ccc(Cl)cc4Cl)O3)cc2)CC1 (stereo not drawn) [KETOCONAZOLE] |  |  | 43 | 33 | 0.064 (≈ 0.12 µM) | 0.19 (≈ 0.358 µM) | 
C[C@@H]1[C@H](O)[C@@H](C)/C=C/C=C/C=C/C=C/C=C/C=C/C=C/[C@H](O[C@@H]2O[C@H](C)[C@@H](O)[C@H](N)[C@@H]2O)C[C@@H]2O[C@](O)(C[C@@H](O)C[C@@H](O)[C@H](O)CC[C@@H](O)C[C@@H](O)CC(=O)O[C@H]1C)C[C@H](O)[C@H]2C(=O)O [AMPHOTERICIN B] |  |  | 13 | 27 | 0.125 (≈ 0.135 µM) | 0.047 (≈ 0.0509 µM) | 29
NYSTATIN |  |  | 19 | 31 |  |  | 
Clc1ccc(COC(Cn2ccnc2)c2ccc(Cl)cc2Cl)c(Cl)c1 (stereo not drawn) [MICONAZOLE] |  |  | 29 | 21 |  |  | 
